Results on 18 compounds are retold here after ChEMBL document CHEMBL4261546, “Synthesis of novel pentacyclic triterpene-Neu5Ac2en derivatives and investigation of their in vitro anti-influenza entry activity” (Medchemcomm, 2017).

Each structure is given as a SMILES string.

Series [1] has as its system MDCK. Description: Cytotoxicity against MDCK cells assessed as reduction in cell viability at 10 uM after 40 hrs by CellTiter-Glo assay. The format is cell-based, Canis lupus familiaris. Conditions: dog. In a few lines: (§1)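 Preliminary cytotoxicity screen in MDCK cells at 10 μM and 100 μM. Cells seeded overnight in DMEM with 10% FBS at 37 °C, 5% CO2, then exposed to compound for 40 h. CellTiter-Glo read-out, viability expressed as % of untreated control after background correction. Paclitaxel served as positive control.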

In the next series the test system is Influenza A virus. Put plainly: Antiviral activity against Influenza A virus (A/WSN/33(H1N1)) infected in MDCK cells assessed as reduction in virus-induced cytopathic effect after 40 hrs by CellTiter-Glo assay. It counts as functional, organism-based. As to conditions: A/WSN/1933(H1N1). In a few lines:
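MDCK cells grown overnight in DMEM with 10% FBS at 37 °C, 5% CO2. Medium replaced with compound plus A/WSN/33 virus (MOI 0.1) in DMEM with 1% FBS, 2 μg/mL TPCK-trypsin and 1% DMSO final. After 40 h, CellTiter-Glo luminescence read as CPE. IC50 is the mean of ≥3 independent determinations with standard deviations.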

Series [2] can be described thus: Cytotoxicity against MDCK cells assessed as reduction in cell viability after 40 hrs by CellTiter-Glo assay. It counts as cell-based, Canis lupus familiaris. Conditions: dog. The method in brief:
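MDCK cells seeded in DMEM with 10% FBS and cultured overnight at 37 °C, 5% CO2. Compounds added and incubated 40 h, then CellTiter-Glo viability measured. Viability % = background-corrected signal of treated well divided by control well, ×100. CC50 is the concentration giving 50% cell death.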

Series [3] can be described thus: Selectivity index, ratio of CC50 for MDCK cells to IC50 for Influenza A virus (A/WSN/33(H1N1)) infected in MDCK cells. It counts as toxicity, cell-based. As to conditions: dog, read-out: Ratio CC50/IC50. In a few lines: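 SI = CC50/IC50. CC50 comes from the 40 h CellTiter-Glo viability assay in uninfected MDCK cells. IC50 comes from the 40 h CellTiter-Glo CPE-reduction assay with A/WSN/33 at MOI 0.1.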

For series [4], the system named is MDCK. Description: Cytotoxicity against MDCK cells assessed as reduction in cell viability at 100 uM after 40 hrs by CellTiter-Glo assay. As to conditions: dog. The format is cell-based, Canis lupus familiaris. In a few lines: as §1
For orientation: In ATP-based viability assays light output follows the ATP content of the culture.

One may read the IC50 as the concentration needed to halve the response being measured. For orientation: CC50 means the concentration that lowers cell viability or growth by half. As for `COC(=O)C1=C[C@H](n2cc(CNC(=O)[C@]34CCC(C)(C)C[C@H]3C3=CC[C@@H]5[C@@]6(C)CC[C@H](O)C(C)(C)[C@@H]6CC[C@@]5(C)[C@]3(C)C[C@H]4O)nn2)[C@@H](NC(C)=O)[C@H]([C@H](O)[C@H](O)CO)O1`, the Activity result in the series on MDCK [1] is “Non-Toxic”. Moreover, the IC50 in the series with Influenza A virus came out at 55 µM. Also, in series [2], the CC50 at 40 h is > 200 µM. The selectivity ratio in series [3] was > 3.6.
For the compound `C=C(C)[C@@H]1CC[C@]2(C(=O)NCc3cn([C@H]4C=C(C(=O)OC)O[C@@H]([C@H](O)[C@H](O)CO)[C@@H]4NC(C)=O)nn3)CC[C@]3(C)[C@H](CC[C@@H]4[C@@]5(C)CC[C@H](O)C(C)(C)[C@@H]5CC[C@]43C)[C@@H]12`, in the series on MDCK [1], the Activity result is recorded as “Non-Toxic”. The IC50 in the series with Influenza A virus is > 100 µM.
As to `COC(=O)C1=C[C@H](n2cc(CNC(=O)[C@]34CC[C@@H](C)[C@H](C)[C@H]3C3=CC[C@@H]5[C@@]6(C)CC[C@H](O)C(C)(C)[C@@H]6CC[C@@]5(C)[C@]3(C)CC4)nn2)[C@@H](NC(C)=O)[C@H]([C@H](OC(C)=O)[C@@H](COC(C)=O)OC(C)=O)O1`, the figures for the Activity entry in the series with MDCK [1] and in the series on MDCK [4] were “Non-Toxic” and “Toxic”, respectively.
`COC(=O)C1=C[C@H](n2cc(CNC(=O)[C@]34CCC(C)(C)C[C@H]3C3=CC[C@@H]5[C@@]6(C)CC[C@H](O)C(C)(C)[C@@H]6CC[C@@]5(C)[C@]3(C)C[C@H]4O)nn2)[C@@H](NC(C)=O)[C@H]([C@H](OC(C)=O)[C@@H](COC(C)=O)OC(C)=O)O1`: the Activity result is reported as “Non-Toxic” in the series with MDCK [1] and “Toxic” with MDCK [4]. Further, in the series on Influenza A virus, the IC50 was > 100 µM.
`C=C(C)[C@@H]1CC[C@]2(C(=O)NCc3cn([C@H]4C=C(C(=O)OC)O[C@@H]([C@H](OC(C)=O)[C@@H](COC(C)=O)OC(C)=O)[C@@H]4NC(C)=O)nn3)CC[C@]3(C)[C@H](CC[C@@H]4[C@@]5(C)CC[C@H](O)C(C)(C)[C@@H]5CC[C@]43C)[C@@H]12`: the results for the Activity entry in the series with MDCK [1] and in the series with MDCK [4] were “Non-Toxic” and “Toxic”, respectively.
With `C=C(C)[C@@H]1CC[C@]2(C(=O)N[C@H]3C=C(C(=O)OC)O[C@@H]([C@H](OC(C)=O)[C@@H](COC(C)=O)OC(C)=O)[C@@H]3NC(C)=O)CC[C@]3(C)[C@H](CC[C@@H]4[C@@]5(C)CC[C@H](O)C(C)(C)[C@@H]5CC[C@]43C)[C@@H]12`, in the series on MDCK [1], the Activity result was “Non-Toxic”. Also, the IC50 in the series with Influenza A virus is > 100 µM.
`COC(=O)C1=C[C@H](NC(=O)[C@]23CCC(C)(C)C[C@H]2C2=CC[C@@H]4[C@@]5(C)CC[C@H](O)C(C)(C)[C@@H]5CC[C@@]4(C)[C@]2(C)CC3)[C@@H](NC(C)=O)[C@H]([C@H](O)[C@H](O)CO)O1`: the Activity result in the series with MDCK [1] was “Non-Toxic”; with MDCK [4], “Toxic”.
`COC(=O)C1=C[C@H](NC(=O)[C@]23CCC(C)(C)C[C@H]2C2=CC[C@@H]4[C@@]5(C)CC[C@H](O)C(C)(C)[C@@H]5CC[C@@]4(C)[C@]2(C)C[C@H]3O)[C@@H](NC(C)=O)[C@H]([C@H](O)[C@H](O)CO)O1`: the Activity entry in the series with MDCK [1] is given as “Non-Toxic”. In addition, the IC50 in the series on Influenza A virus came to 40.5 µM. The CC50 at 40 h in series [2] was > 200 µM. Further, the selectivity ratio in series [3] is > 4.9.
For `COC(=O)C1=C[C@@H](n2cc(CNC(=O)[C@]34CCC(C)(C)C[C@H]3C3=CC[C@@H]5[C@@]6(C)CC[C@H](O)C(C)(C)[C@@H]6CC[C@@]5(C)[C@]3(C)CC4)nn2)[C@@H](NC(C)=O)[C@H]([C@H](O)[C@H](O)CO)O1`, the Activity result in the series on MDCK [1] was “Non-Toxic”. Also, the IC50 in the series with Influenza A virus was > 100 µM.
For the compound `COc1cc(/C=C/C(=O)CC(=O)/C=C/c2ccc(O)c(OC)c2)ccc1O` [CURCUMIN], the IC50 in the series on Influenza A virus worked out at 6.7 µM. Further, the selectivity ratio in series [3] was 7.2.
For `COC(=O)C1=C[C@H](NC(=O)[C@]23CC[C@@H](C)[C@H](C)[C@H]2C2=CC[C@@H]4[C@@]5(C)CC[C@H](O)C(C)(C)[C@@H]5CC[C@@]4(C)[C@]2(C)CC3)[C@@H](NC(C)=O)[C@H]([C@H](O)[C@H](O)CO)O1`, the Activity result in the series with MDCK [1] is “Non-Toxic”; with MDCK [4] it was “Toxic”.
Regarding `COC(=O)C1=C[C@@H](n2cc(CNC(=O)[C@]34CC[C@@H](C)[C@H](C)[C@H]3C3=CC[C@@H]5[C@@]6(C)CC[C@H](O)C(C)(C)[C@@H]6CC[C@@]5(C)[C@]3(C)CC4)nn2)[C@@H](NC(C)=O)[C@H]([C@H](O)[C@H](O)CO)O1`, the Activity result was “Non-Toxic” with MDCK [1] and “Toxic” in the series on MDCK [4]. The 50% inhibitory concentration (IC50) with Influenza A virus is > 100 µM.
With `COC(=O)C1=C[C@H](n2cc(CNC(=O)[C@]34CC[C@@H](C)[C@H](C)[C@H]3C3=CC[C@@H]5[C@@]6(C)CC[C@H](O)C(C)(C)[C@@H]6CC[C@@]5(C)[C@]3(C)CC4)nn2)[C@@H](NC(C)=O)[C@H]([C@H](O)[C@H](O)CO)O1`, the Activity result was “Non-Toxic” in the series with MDCK [1] and “Toxic” in the series on MDCK [4]. For the same compound, the IC50 with Influenza A virus is > 100 µM.
With `COC(=O)C1=C[C@H](NC(=O)[C@]23CCC(C)(C)C[C@H]2C2=CC[C@@H]4[C@@]5(C)CC[C@H](O)C(C)(C)[C@@H]5CC[C@@]4(C)[C@]2(C)C[C@H]3O)[C@@H](NC(C)=O)[C@H]([C@H](OC(C)=O)[C@@H](COC(C)=O)OC(C)=O)O1`, the Activity entry with MDCK [1] was “Non-Toxic”. Also, the IC50 in the series on Influenza A virus was found to be 15.5 µM. The CC50 at 40 h in series [2] is > 200 µM. Further, in series [3], the selectivity ratio was > 32.3.
For `COC(=O)C1=C[C@H](NC(=O)[C@]23CC[C@@H](C)[C@H](C)[C@H]2C2=CC[C@@H]4[C@@]5(C)CC[C@H](O)C(C)(C)[C@@H]5CC[C@@]4(C)[C@]2(C)CC3)[C@H](NC(C)=O)[C@H]([C@H](OC(C)=O)[C@@H](COC(C)=O)OC(C)=O)O1`, the Activity entry in the series with MDCK [1] and with MDCK [4] was “Non-Toxic” throughout. Further, the IC50 with Influenza A virus was 19.2 µM. Moreover, the CC50 at 40 h in series [2] was determined as 136 µM. Besides, the selectivity ratio in series [3] was found to be 7.1.
In the case of `COC(=O)C1=C[C@H](n2cc(CNC(=O)[C@]34CCC(C)(C)C[C@H]3C3=CC[C@@H]5[C@@]6(C)CC[C@H](O)C(C)(C)[C@@H]6CC[C@@]5(C)[C@]3(C)CC4)nn2)[C@@H](NC(C)=O)[C@H]([C@H](OC(C)=O)[C@@H](COC(C)=O)OC(C)=O)O1`, the Activity entry was “Non-Toxic” in the series with MDCK [1] and “Toxic” with MDCK [4].
For the compound `COC(=O)C1=C[C@H](n2cc(CNC(=O)[C@]34CCC(C)(C)C[C@H]3C3=CC[C@@H]5[C@@]6(C)CC[C@H](O)C(C)(C)[C@@H]6CC[C@@]5(C)[C@]3(C)CC4)nn2)[C@@H](NC(C)=O)[C@H]([C@H](O)[C@H](O)CO)O1`, in the series on MDCK [1], the Activity entry was “Non-Toxic”. In addition, the IC50 with Influenza A virus worked out at 28.3 µM. Moreover, in series [2], the CC50 at 40 h is > 200 µM. The selectivity ratio in series [3] is > 7.1.
In the case of `C=C(C)[C@@H]1CC[C@]2(C(=O)N[C@H]3C=C(C(=O)OC)O[C@@H]([C@H](O)[C@H](O)CO)[C@@H]3NC(C)=O)CC[C@]3(C)[C@H](CC[C@@H]4[C@@]5(C)CC[C@H](O)C(C)(C)[C@@H]5CC[C@]43C)[C@@H]12`, the Activity result in the series with MDCK [1] is “Non-Toxic”. Moreover, the IC50 in the series with Influenza A virus was > 100 µM.
